Assays:
[1] = melting temperature; fluorescence melt of hairpins on a sequencing array, two-state fit, raised by 9.35 °C to match UV melts; conditions: sodium 0.088 M
In short: (§1)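 Folding enthalpy and melting temperature come from bootstrapped two-state fits to Cy3 fluorescence of library hairpins carrying annealed Cy3 and quencher oligos on a sequenced MiSeq flow cell. Imaging was done in 50 mM Na-HEPES pH 8.0, 25 mM NaCl, stepping by 2.5 °C up to 60 °C, and signals were normalised to pre-quench Cy3 and to control constructs. Results of four replicates were combined by inverse variance, and fitted temperatures were raised by 9.35 °C to match UV melts.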

[2] = folding enthalpy; higher = less favourable; fluorescence melt of hairpins on a sequencing array, two-state fit; conditions: sodium 0.088 M
In short: as §1

Row | Sequence | Tm [1] | folding enthalpy [2]
1 | GACACCGAAAGGTTTGTC ((((((....)))..))) | 38.3 °C | -15.1 kcal/mol
2 | GACACCGCGAAAGCGGTC (((..(((....)))))) | 35.4 °C | -6.65 kcal/mol
3 | GACACCGGAAACGACGTC (((..((....))..))) | 29.4 °C | -21.9 kcal/mol
4 | GACACGACGAAAGTCGTC (((..(((....)))))) | 34.4 °C | -6.1 kcal/mol
5 | GACACGGCGAAAGCCGTC (((..(((....)))))) | 32.9 °C | -6.25 kcal/mol
6 | GACACGGGAAACCGTACC (..((((....))))..) | 27.9 °C | -8.11 kcal/mol
7 | GACACGGGAAACCGTATC ((.((((....)))).)) | 35.2 °C | -14.5 kcal/mol
8 | GACAGAGGAAACTCCGTC (((.(((....))).))) | 35 °C | -18.3 kcal/mol
9 | GACAGCGAAAGCTAGGTC ((((((....)))..))) | 39.4 °C | -18.4 kcal/mol
10 | GACAGCGAAAGCTCCGTC ((((((....)))..))) | 34.4 °C | -9.29 kcal/mol
11 | GACAGCGAAAGCTGGTC ((((((....))).))) | 55 °C | -11.8 kcal/mol
12 | GACAGCGGAAACACTGTC (((((.(....).))))) | 46.6 °C | -33.4 kcal/mol
13 | GACAGCGGAAACGCCGTC (((.(((....))).))) | 50.6 °C | -18.6 kcal/mol
14 | GACAGCGGAAACGTTGTC ((((.((....)).)))) | 51.9 °C | -37.2 kcal/mol
15 | GACAGGCGAAAGCCGTC (((.(((....)))))) | 64.9 °C | -11.3 kcal/mol
16 | GACAGGGAAACCTGTC ((((((....)))))) | 58.9 °C | -37.8 kcal/mol
17 | GACAGGGGAAACCCTGCC (.(((((....))))).) | 46.4 °C | -13.8 kcal/mol
18 | GACAGTGAAAACTGTC ((((((....)))))) | 56.4 °C | -28.6 kcal/mol
19 | GACATACGAAAGTAAGTC (((.(((....))).))) | 42.7 °C | -29.7 kcal/mol

Row | Sequence | Tm [1] | folding enthalpy [2]
20 | GACATAGCGAAAGCTGTC (((..(((....)))))) | 47.1 °C | -20.5 kcal/mol
21 | GACATAGGAAACTATGTC (((((((....))))))) | 53.5 °C | -35.6 kcal/mol
22 | GACATAGGAAACTGTGTC ((((.((....)).)))) | 44.4 °C | -40.5 kcal/mol
23 | GACATCCGAAAGGACGTC (((.(((....))).))) | 49 °C | -37 kcal/mol
24 | GACATCGGAAACGGTGTC ((((.((....)).)))) | 52.2 °C | -47 kcal/mol
25 | GACATGGAAACATGTC ((((((....)))))) | 56 °C | -38.2 kcal/mol
26 | GACATTGGAAACAACGTC (((.(((....))).))) | 34 °C | -23.2 kcal/mol
27 | GACCAAACGAAAGTTGTC (((..(((....)))))) | 31 °C | -13.8 kcal/mol
28 | GACCAACCGAAAGGTGTC (((..(((....)))))) | 35.5 °C | -13 kcal/mol
29 | GACCAAGCGAAAGCTGTC (((..(((....)))))) | 37.2 °C | -13.5 kcal/mol
30 | GACCAAGGAAACTTGGCC (.(((((....))))).) | 41.7 °C | -16.6 kcal/mol
31 | GACCAAGGAAACTTGGTC (((((((....))))))) | 60.5 °C | -35.8 kcal/mol
32 | GACCACGAAAGTGGTGTC ((((((....)))..))) | 55.4 °C | -12.2 kcal/mol
33 | GACCACGGAAACATGGCC (.(((.(....).))).) | 24.4 °C | -9.89 kcal/mol
34 | GACCACGGAAACATGGTC (((((.(....).))))) | 43.4 °C | -35.5 kcal/mol
35 | GACCAGCGAAAGCTCGTC (((.(((....))).))) | 42.4 °C | -18.6 kcal/mol
36 | GACCAGGAAACTGGTC ((((((....)))))) | 63.4 °C | -39 kcal/mol
37 | GACCAGGGAAACCTGGCC (.(((((....))))).) | 45.5 °C | -15.2 kcal/mol
38 | GACCATGCGAAAGCAGTC (((..(((....)))))) | 30.2 °C | -10.6 kcal/mol

Reference: the array DNA melting data of Ke et al. (doi:10.1101/2024.01.08.574731)
